The values below come from ChEMBL document CHEMBL4513216, “Probing the Open Global Health Chemical Diversity Library for Multistage-Active Starting Points for Next-Generation Antimalarials” (ACS Infect Dis, 2020).

A short description of the data set: Toxicity liver stage against HepG2, at 10uM. It is filed as cell-based. Set-up: test concentration 10 uM, cell line HepG2-A16-CD81EGFP. To be noted: human, HepG2-A16-CD81EGFP cells; read-out: INHIBITION
The method, boiled down:
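Uninfected HepG2-A16-CD81EGFP cells, 3 × 10^3 per well, 1536-well, plated on prespotted compound at 10 μM final, parasite-free screening media added to match infected plates; puromycin 10 μM positive, DMSO 0.5% negative; run in parallel with 48 h PbLuc assay at 37 °C, 5% CO2; viability by CellTiter-Glo luminescence, normalized to controls.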
For `CCOCCC(=O)N1CCN(CC(C)O)CC1` (configuration not stated), the cytotoxicity at 10 µM worked out at 6.7%.

Consider `NC1CC(C(F)(F)F)=NC=C1c1ccccc1` (configuration not stated), for which the cytotoxicity at 10 µM is -9.16%.

On to `CN(C)CCN(C)c1cc(N2CCN(c3ccccn3)CC2)ncn1`, for which the cytotoxicity at 10 µM was determined as 1.23%.

Turning to `Cc1cccc(C2CCCN(C(=O)CN3C(=O)CCNC3=O)C2)c1` (configuration not stated), the cytotoxicity at 10 µM is -2.56%.

`CCc1ccc(C(=O)N2CCCC2c2nnc3n2CCCCC3)o1` (configuration not stated): the cytotoxicity at 10 µM worked out at 10.9%.

Regarding `Cn1cc([C@@H]2CN(S(=O)(=O)c3cccs3)C[C@H]2N)c2ccncc21`, the cytotoxicity at 10 µM was found to be 1.44%.

With `CCCNc1cc(-c2c[nH]nc2C2CCN(C(=O)C3CCC3)C2)ccn1` (configuration not stated), the cytotoxicity at 10 µM stood at 82%.

`COc1ncnc2c1CCN(C(=O)NCc1cccc(F)c1)CC2`: the cytotoxicity at 10 µM was -7.27%.

With `CNc1cncc(C2CCCN2C(=O)c2ccc3oc(=O)n(C)c3c2)n1` (configuration not stated), the cytotoxicity at 10 µM is -1.57%.

Regarding `CC(C)(CO)NC(=O)C1CCC(=O)N(Cc2ccc(Cl)cc2)C1` (configuration not stated), the cytotoxicity at 10 µM was -6.14%.

`COc1cccc(-c2noc(C3CCN(Cc4cn(C)nc4C)C3)n2)c1` (configuration not stated): the cytotoxicity at 10 µM is 11.4%.

Regarding `OCCn1cc(CN2CCN(CCOCC(F)(F)F)CC2)cn1`, the cytotoxicity at 10 µM was -10.7%.

Take `Cc1csc(CN2CC(CO)Oc3ccccc32)n1` (configuration not stated): the cytotoxicity at 10 µM is 6.62%.

With `c1cnc(N2CCO[C@H]3CN(CC4CCOC4)C[C@H]32)cn1` (some centres not stated), the cytotoxicity at 10 µM was -104%.

For the compound `CN(C)Cc1ccc(C2CCCCN2C(=O)c2ncccc2O)cc1` (configuration not stated), the cytotoxicity at 10 µM was -6.59%.

As for `CCc1nc(C2CCCN2C(=O)c2ccc(N3CCCC3)nn2)no1` (configuration not stated), the cytotoxicity at 10 µM is -3.27%.

With `c1cnc(-c2nc(CN3CCCN(Cc4cccs4)CC3)cs2)nc1`, the cytotoxicity at 10 µM was -7.66%.

As to `O=C(NCCOc1ccc(Cl)cn1)Nc1nccs1`, the cytotoxicity at 10 µM came out at 11.3%.

For `CC(C)C1SCC(=O)Nc2c1c(O)nn2C1CCCC1` (configuration not stated), the cytotoxicity at 10 µM was found to be 1.4%.

As to `CS(=O)(=O)Cc1ccc(Cl)cc1NCc1ccccc1F`, the cytotoxicity at 10 µM came to 6.8%.

With `Cc1cccc(N(CCC(N)=O)C(=O)c2cc(-n3cccn3)ccn2)c1`, the cytotoxicity at 10 µM was -1.5%.

On to `CC(C)Oc1ncccc1CNC(=O)N1CCC1`, for which the cytotoxicity at 10 µM is -7.6%.

As for `CC(c1nc(C2CC2)no1)N1CCN(Cc2ccccc2)CC1` (configuration not stated), the cytotoxicity at 10 µM was -5%.

For `CCc1nnc(CN(C)Cc2cccc(C(=O)Nc3cnn(C)c3)c2)o1`, the cytotoxicity at 10 µM was -5.54%.

As to `CCN(CC)C(=O)CNC(=O)N1CCC(c2ccc(OC)cc2)C1` (configuration not stated), the cytotoxicity at 10 µM is -5.51%.

In the case of `CCN1CCC2(CN(C(=O)N(C)C)CC23CCN(CC2CC2)CC3)C1=O` (configuration not stated), the cytotoxicity at 10 µM came to 0.199%.

Consider `O=C(COCCc1ccccc1)N1CCCC(n2cncn2)C1` (configuration not stated), for which the cytotoxicity at 10 µM is -27.8%.

In the case of `CN(C)C(=O)COC[C@]12COC[C@H]1CN(CC1CCC1)C2`, the cytotoxicity at 10 µM was -6.07%.

Regarding `CCOc1ccc(S(=O)(=O)N(CCOC)Cc2ccncc2)cc1F`, the cytotoxicity at 10 µM is 52.2%.

For `CN1CCC2(CC1)CN(C(=O)c1cccc3cccnc13)CCN2C`, the cytotoxicity at 10 µM came to 1.54%.

Turning to `CCCc1cnc(C)nc1N1CCC(Cn2cc(CO)nn2)CC1`, the cytotoxicity at 10 µM was -4.57%.

For the compound `COc1ccc(NC(=O)CCC2CCCN(Cc3ncon3)C2)c(C)c1` (configuration not stated), the cytotoxicity at 10 µM amounted to 0.523%.

For the compound `O=C(Cn1ccc2ccc(Cl)cc21)NCc1ccc(C(=O)O)cc1`, the cytotoxicity at 10 µM is 7.91%.

With `COc1ncc(-c2ccc(NC(C)=O)cc2)c(OC)n1`, the cytotoxicity at 10 µM was -8.64%.

For `O=C(NCc1ccccn1)C1CN(c2nc3ccccc3s2)CCN1` (configuration not stated), the cytotoxicity at 10 µM is -42.8%.

Regarding `COc1ccc(S(=O)(=O)NCC(C)(O)c2cccs2)cc1Cl` (configuration not stated), the cytotoxicity at 10 µM was -11.5%.

For the compound `Cc1cccc(CN2CCC3(CCCN(C(=O)NC(C)C)C3)C2=O)n1` (configuration not stated), the cytotoxicity at 10 µM is 7.51%.

For the compound `Cc1ccc(CN(CCCN2CCOCC2)Cc2cncn2C)o1`, the cytotoxicity at 10 µM was -40.3%.

As to `c1ccc2nc(CN3CCCC3c3noc(C4CC4)n3)ccc2c1` (configuration not stated), the cytotoxicity at 10 µM was -5.48%.

Take `CN(C)C(=O)N1CCN(CCCc2ccccc2)[C@H]2CS(=O)(=O)C[C@H]21`: the cytotoxicity at 10 µM is -5.18%.

Turning to `O=C(NCc1nncn1C1CC1)C1(c2cccc(F)c2)CCOCC1`, the cytotoxicity at 10 µM was -2.07%.

With `O=C(CCCNCc1ccccc1)N1CCCn2cncc2C1`, the cytotoxicity at 10 µM was -3.32%.

As to `c1ccc(COCC2CN(Cc3ccsc3)Cc3nccn3C2)nc1` (configuration not stated), the cytotoxicity at 10 µM was -69.6%.

For the compound `CNC(=O)[C@@H]1C[C@@H](N)CN1C1CCN(c2ccccc2F)CC1`, the cytotoxicity at 10 µM was -53.3%.

On to `CNc1cc2c(nn1)CCN(C(=O)c1cc(F)cc(F)c1)C2`, for which the cytotoxicity at 10 µM was -5.97%.

In the case of `Cc1occc1C(=O)NCc1ccc(N2CCCC(C(N)=O)C2)cc1` (configuration not stated), the cytotoxicity at 10 µM came out at 1.49%.

Turning to `CC(C)c1nc2c(n1C)CCN(CC(=O)NCc1ccccn1)C2`, the cytotoxicity at 10 µM was -8.52%.

In the case of `CSc1ccc(C(=O)N2CC(=O)N(CC(C)(C)C)CC(O)C2)cc1` (configuration not stated), the cytotoxicity at 10 µM was found to be 8.6%.

In the case of `Cc1nc(N2CCC3(CCCN(C(C)C)C3=O)C2)c2sccc2n1` (configuration not stated), the cytotoxicity at 10 µM turned out to be 18.6%.

Regarding `CCCc1nc(CNC(=O)Cc2cc(C)no2)cs1`, the cytotoxicity at 10 µM was -11.5%.

As to `CCC[C@@H]1CN(Cc2nnc(-c3cccnc3)o2)C[C@H]1NC(C)=O`, the cytotoxicity at 10 µM was -4.89%.

Turning to `Cc1nc(CN2CC[C@H]3[C@H]2CCN3c2ncccn2)cs1`, the cytotoxicity at 10 µM was -0.603%.

`O=C1CCCc2cc(S(=O)(=O)NCc3ccccn3)ccc2N1`: the cytotoxicity at 10 µM was 2.41%.

Take `O=C(NCCS(=O)(=O)N1CCN(c2ncccn2)CC1)c1ccccc1`: the cytotoxicity at 10 µM is -3.28%.

As to `CCc1n[nH]c(C2CN(CC(=O)NCCc3ccsc3)CCO2)n1` (configuration not stated), the cytotoxicity at 10 µM was -11%.

On to `Cc1ccc2oc(C(=O)N3CCC(C(=O)N4CCCC4)CC3)cc2n1`, for which the cytotoxicity at 10 µM was -1.35%.

For the compound `CCCNC(=O)c1c(-n2cnnn2)sc2c1CCC2`, the cytotoxicity at 10 µM worked out at 4.05%.

As for `Cc1cc(C(F)(F)F)nc(C2CCCN2S(C)(=O)=O)n1` (configuration not stated), the cytotoxicity at 10 µM worked out at 2.68%.

Consider `COc1ccc(OC)c(CN(C(=O)c2ccc(C)[nH]c2=O)C2CC2)c1`, for which the cytotoxicity at 10 µM is -1.59%.

As for `CC(=O)NC1CCN(c2ncnc3c2c(C)nn3C)C1` (configuration not stated), the cytotoxicity at 10 µM was -2.78%.

Turning to `CSCCC(=O)N1CCCC(c2nccn2Cc2ccncc2)C1` (configuration not stated), the cytotoxicity at 10 µM was determined as 9.33%.

Turning to `Cc1nn(C)c(C)c1OCC(=O)NCC(O)c1ccccc1F` (configuration not stated), the cytotoxicity at 10 µM is 0.621%.

With `CCC(C)(C)n1nnnc1C(c1cccs1)N1CCCCC1` (configuration not stated), the cytotoxicity at 10 µM was determined as 2.09%.

With `CC(C)C(C)(C#N)NC(=O)Cn1nnc(-c2cc3ccccc3o2)n1` (configuration not stated), the cytotoxicity at 10 µM amounted to 5.76%.

As to `Cc1csc(CNC(=O)NCC(O)c2ccc(F)cc2F)n1` (configuration not stated), the cytotoxicity at 10 µM was -10.8%.

For the compound `CC(C)(C)C(=O)N1C[C@@H]2COC[C@]2(c2nnc(C3CC3)o2)C1`, the cytotoxicity at 10 µM was -2.47%.

On to `CCc1cnc(CN2CCCC(c3cc(C)[nH]n3)C2)o1` (configuration not stated), for which the cytotoxicity at 10 µM worked out at 0.503%.

As for `Cn1nc2c(cc1=O)CN(Cc1nnc(-c3ccc(F)cc3)o1)CC2`, the cytotoxicity at 10 µM is -9.47%.

Consider `Cc1cccc(C2CCCCCN2Cc2cn(C)nc2C)c1` (configuration not stated), for which the cytotoxicity at 10 µM is -1.17%.

For `Cc1cc(C)nc(N2CCC(C(=O)Nc3n[nH]c(C)n3)CC2)n1`, the cytotoxicity at 10 µM was determined as 8.78%.

For the compound `Cc1nc(C)c(CNCC2(COc3cccnc3)C[C@@H](O)[C@@H](O)C2)s1` (some centres not stated), the cytotoxicity at 10 µM is -1.36%.

Turning to `CCNC(=O)[C@@H]1C[C@@H](NC(=O)c2ccc(C)cc2O)CN1CCCSC`, the cytotoxicity at 10 µM is -125%.

For `CCC(=O)N1CCN(Cc2cnc(C)nc2)[C@H]2CS(=O)(=O)C[C@H]21`, the cytotoxicity at 10 µM is 12.3%.

Regarding `Cc1nc(C)n(CCC(=O)NCC2CCCOC2)n1` (configuration not stated), the cytotoxicity at 10 µM amounted to 4.3%.

Consider `Cc1ccc(-c2snnc2C(=O)NCCCO)cc1`, for which the cytotoxicity at 10 µM was 6.67%.

Regarding `COC(=O)N1CCCC(NC(=O)NCc2nc(C)cs2)C1` (configuration not stated), the cytotoxicity at 10 µM was 7.25%.

For `CC(C)(C)c1n[nH]cc1CNC1CCC(OCC(F)(F)F)CC1` (configuration not stated), the cytotoxicity at 10 µM is -0.0197%.

Consider `NC(=O)c1cccc(CCNCc2cnc(C3CCC3)s2)c1`, for which the cytotoxicity at 10 µM was determined as 21.9%.

For `CCn1nc(C)c2ncnc(NCCCn3ccnc3)c21`, the cytotoxicity at 10 µM amounted to 10.3%.

For `CC(C)c1nn(C)c(N(C)C)c1CNC(C)c1ccc2c(c1)OCO2` (configuration not stated), the cytotoxicity at 10 µM is -4.49%.

In the case of `Cc1ccc(CN(C)C(=O)CN2CCCC2c2cnn(C)c2)cc1` (configuration not stated), the cytotoxicity at 10 µM is -1.6%.

Take `O=C(CCCc1ccccn1)NCC(O)c1c(F)cccc1F` (configuration not stated): the cytotoxicity at 10 µM was -7.85%.

Turning to `COc1ccc(OC)c(-n2c(COC(C)C)n[nH]c2=O)c1`, the cytotoxicity at 10 µM is 7.78%.

`O=C(CC1CC1)N1C[C@@H]2CN(c3ccccc3)C(=O)[C@@H]2C1`: the cytotoxicity at 10 µM was -1.48%.

Regarding `Cc1cnc2[nH]c(C(F)(F)F)c(CN3CCOCC3)c2c1`, the cytotoxicity at 10 µM was 11.7%.

As to `CCc1nc(C(=O)N2CCN(C)CC2)nn1-c1ccccc1Cl`, the cytotoxicity at 10 µM worked out at 2.1%.

With `NC(CC1CCCC1)c1ccccc1` (configuration not stated), the cytotoxicity at 10 µM came to 5.76%.

Consider `COCCN(CC1CC1)c1nc(CCN)nc2sc(C)c(C)c12`, for which the cytotoxicity at 10 µM came out at 0.956%.

As for `CCc1nc(C2CCCN2CCCc2nc3ccccc3o2)no1` (configuration not stated), the cytotoxicity at 10 µM was -7.92%.

For the compound `COc1ccc(C(=O)N(c2ccc(OC)c(F)c2)C(C)C)cn1`, the cytotoxicity at 10 µM was -1.94%.

With `Cc1cccc(-c2[nH]ncc2CNCC2CCN(CC(C)O)CC2)c1` (configuration not stated), the cytotoxicity at 10 µM was -10.1%.

With `CN(Cc1ccc(Cl)c(F)c1)C(=O)c1ccncc1F`, the cytotoxicity at 10 µM was 3.31%.

As to `CNC(=O)c1csc(-c2cccnc2)n1`, the cytotoxicity at 10 µM came out at 3.19%.

As for `CCN1CCN(S(=O)(=O)c2cc(C)c(Cl)cc2C)CC1`, the cytotoxicity at 10 µM is -3.89%.

For the compound `CCOc1ccc2[nH]c(=O)c(CN3CCC(n4cnnc4)CC3)cc2c1`, the cytotoxicity at 10 µM was -0.966%.

Turning to `COCC(NC1CCSCC1)c1ccnn1C` (configuration not stated), the cytotoxicity at 10 µM worked out at 13.5%.

For the compound `CN1CCN(C(=O)C2CCCc3[nH]ncc32)CC1` (configuration not stated), the cytotoxicity at 10 µM came out at 0.247%.
